Reference: PubChem BioAssay AID1230 (PCMD, 2008)
Out of some 210,000 compounds screened, about 220 (0.1%) were called active. For the sample, actives were picked, then their nearest neighbours and some compounds at random. Unmarked numbers belong to inactive results.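 How the source made its calls: active means signal enhancement of 30% or more; inactive means the rest.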

The compounds below were run against E3 ubiquitin-protein ligase Mdm2 (Homo sapiens) (UniProt Q00987) (assay: increase of MDM2 autoubiquitination reporter luminescence – cell-based, 1536-well, MDM2 E3 ligase inhibitor project, primary screen (AID 1230;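 further: luminescence tracks abundance of the self-degrading MDM2-luciferase fusion protein; higher signal means inhibition of MDM2 E3 ligase activity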)). Settings: cell-based MDM2 ubiquitination luciferase reporter, 2 h; at 5 µM; hits give high values; 0 = plate control, 100 = twice control, blank-subtracted.
How it was run: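 Assay system: stable mammalian line carrying autodegrading MDM2–luciferase fusion reporter; Input: 2000 cells in each well; Compound dosing: single-point 5 µM; Schedule: 2 h compound exposure at 37 °C; Signal: SteadyLite luciferase luminescence after 15 min room-temperature reagent incubation; Evaluation: % luminescence enhancement versus blank-corrected plate control mean; Benchmarks: plate controls and plate blanks.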

Chain of E3 ubiquitin-protein ligase Mdm2 (Homo sapiens) (Q00987 whole entry, looked up, the tested form may be a part): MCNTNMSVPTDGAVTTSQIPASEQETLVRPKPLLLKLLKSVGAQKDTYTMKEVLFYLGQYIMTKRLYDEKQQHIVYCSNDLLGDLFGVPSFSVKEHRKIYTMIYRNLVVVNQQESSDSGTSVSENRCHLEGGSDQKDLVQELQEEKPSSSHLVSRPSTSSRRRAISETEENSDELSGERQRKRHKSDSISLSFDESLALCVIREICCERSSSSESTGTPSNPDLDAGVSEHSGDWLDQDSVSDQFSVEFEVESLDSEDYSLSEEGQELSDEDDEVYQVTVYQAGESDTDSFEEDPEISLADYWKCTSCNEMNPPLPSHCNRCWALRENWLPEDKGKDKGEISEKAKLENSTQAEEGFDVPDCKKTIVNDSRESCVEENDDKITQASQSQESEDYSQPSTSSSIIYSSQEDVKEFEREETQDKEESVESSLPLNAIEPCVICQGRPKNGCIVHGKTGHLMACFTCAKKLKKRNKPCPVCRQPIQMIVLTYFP

SMILES	signal enhancement
COc1cc(OC)c2ccc(=O)oc2c1C(CCN1CCN(c2ccccc2)CC1)c1ccc2c(c1)OCO2 (stereo not given)	6.23%
CCOC(=O)c1cc(C)nc(S(C)(=O)=O)c1C#N	-11%
O=C1NNC(c2ccccc2)=N/C1=C\c1ccc(Cl)cc1	-9.72%
O=C(C[n+]1cc(-c2ccc(Cl)c(Cl)c2)n2c1CCC2)c1cccs1	-2.63%
O=C(NCC1CCCO1)c1cc(-c2ccccc2)nc2ccccc12 (stereo not given)	-4.98%
COc1ccc(OC)c(-n2c(-c3ccn[nH]3)n[nH]c2=S)c1	-7.17%
Oc1c(CN2CCN(c3ccc(F)cc3)CC2)cc(Cl)c2cccnc12	9.75%
C/C(=N\NC(N)=S)c1ccncc1	-0.15%
Cc1nc(/N=C(\N)NC(=O)NC2CCCCC2)nc2ccccc12	-4.72%
CSc1sc(C(=O)NC(=O)NCc2cccnc2)c(C)c1-c1ccon1	-12.8%
CC1(C)CCSC(/C=C/c2ccccc2)=N1	3.53%
Cc1ccc(/C=N/NC(=S)Nc2cccc(S(=O)(=O)N(C)C)c2)o1	-13.3%
CCS(=O)(=O)c1cc([N+](=O)[O-])c(Sc2ccccc2N)s1	-43.9%
O=C(NC(=O)c1cc(OCC(F)(F)F)ccc1OCC(F)(F)F)Nc1ccccc1	-3.24%
O=c1oc(-c2ccccc2NS(=O)(=O)c2ccc(Cl)cc2)nc2ccccc12	-16.5%
COC(=O)c1scc(S(=O)(=O)C(C)(C)C)c1-n1cccc1	-17%
CCCCNC(=O)OCCSCCS(=O)(=O)c1ccc(Cl)cc1	-11.5%
C=CCC1(C#N)C(=S)NC(C)=C(C(=O)OCC)C1c1ccccc1 (stereo not given)	9.19%
COc1ccc(OCC(O)CNCCNc2nccc(C(F)(F)F)n2)cc1 (stereo not given)	-12.4%
O=C(CCl)Nc1cccc(CP(=O)(c2ccccc2)c2ccccc2)c1	-14.8%
CN(c1ccc(OCC(=O)NC2=NCCS2)cc1)S(=O)(=O)c1ccc(F)cc1	-0.06%
COc1ccc(NC2=CC(=S)NC(C)(C)C2)cc1	-2.53%
CCOC(=O)Cn1nnnc1C	38.2% (active)
CCCCCCCCCCCCN1C(=O)CSC1c1cccnc1 (stereo not given)	-5.41%
CCOC(=O)c1oc2c(CN3CCN(CCO)CC3)c(O)c(CC)cc2c(=O)c1-c1nc2ccccc2s1	-10.7%
